Assay results from ChEMBL document CHEMBL1177775, “A novel synthesis of 3-aryl coumarins and evaluation of their antioxidant and lipoxygenase inhibitory activity” (Bioorg Med Chem Lett, 2010).
Calls of active or inactive are those of the source. No cut-off for these calls is given here.

What was measured:
[1] = test system: Radical scavenging activity; experiment: Antioxidant activity assessed as DPPH radical scavenging activity at 50 uM after 20 mins; assay type: functional
Outline: (§1)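 Interaction with the stable DPPH free radical in an iron-free system, with compounds at 50 μM. Readings were taken at 20 and 60 min. Each experiment was run at least in triplicate, and the standard deviation of absorbance was under 10% of the mean.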

[2] = test system: Radical scavenging activity; experiment: Antioxidant activity assessed as DPPH radical scavenging activity at 50 uM after 60 mins; assay type: functional; outline: as §1
[3] = Antioxidant activity assessed as inhibition of AAPH-induced lipid peroxidation at 100 uM by UV spectrophotometry; assay type: functional
Glycine max = experiment: Inhibition of soybean lipoxygenase at 100 uM

inhibition (Glycine max) | SMILES | Activity [1] [%] | Activity [2] [%] | inhibition [3] [%]
inactive | Cc1c(-c2ccc(Br)cc2)c(=O)oc2ccccc12 | 3 | 4 | 70
inactive | Cc1c(-c2ccc(O)cc2)c(=O)oc2ccccc12 | 5 | 9 | 20
62% | COc1ccc(-c2c(C)c3ccccc3oc2=O)cc1 | 5 | 2 | 24

The next lines start with the compound.

SMILES | inhibition (Glycine max) | Activity [1] [%] | Activity [2] [%] | inhibition [3] [%]
COc1ccc(-c2c(C)c3ccccc3oc2=O)cc1OC | 31% | 8 | 10 | 36
Cc1c(-c2ccccc2Br)c(=O)oc2ccccc12 | 6% | 4 | 3 | 20
Cc1c(C)c2c(c(C)c1O)CCC(C)(C(=O)O)O2 (stereo not drawn) | – | – | – | 63
COc1ccc(-c2cc3ccccc3oc2=O)cc1OC | inactive | 4 | 7 | 47
CC(Cc1ccc(O)c(O)c1)C(C)Cc1ccc(O)c(O)c1 (stereo not drawn) | 40% | 84 | 83 | –
